Assay outcomes as filed in PubChem BioAssay.
Lung fibro prol – antiproliferative effect on LL 47 fibroblasts – human, LL 47 cells, CellTiter-Glo luminescence, primary screen | LL 47 human lung fibroblast viability, ATP luminescence; active compounds read low | AID 719, 2007 | viability, % at 10 µM | 1.1% of 85,000 active;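 active means viability at or below 50% in the single dose screen; inactive means viability above 50%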;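 further: compound exposure lasted 72 h before the ATP readout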
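test system = LL 47 human lung fibroblasts | amount = 1,150 fibroblasts seeded per well | medium = 15% FBS in IMEM | times = overnight cell rest, 72 h compound treatment at 37 °C | measured by = CellTiter-Glo luminescence measuring cellular ATP | read-out = viability percentage against median untreated-cell control | benchmarks = cell-only wells, no compound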
HUVEC prolif 384 – inhibitors of HUVEC proliferation, primary screen, cell-based, 384-well. viability, % at 10 µM (by protocol). 1.1% of 86,000 active. AID 648, 2007. CellTiter-Glo luminescence, 72 h; active compounds read low;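 active means viability at or below 30%; inactive means viability above 30%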
H69AR growth 86K – proliferation blockers of H69AR lung cancer cells, primary screen, cell-based, human, 86K library | H69AR lung tumor viability, ATP luminescence, 72 h; active compounds read low | viability, % at 10 µM | 6% of 85,000 active;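 active means viability at or below 40%; inactive means viability above 40%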;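 further: multidrug resistant small cell line overexpressing MRP-1 efflux transporter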
HCT116 PTEN-null – growth suppression of PTEN-null HCT116, primary screen, cell-based, CellTiter-Glo; 1.2% of 140,000 active; viability, % at 10 µM; HCT116 PTEN-null viability, 60 h; active compounds read low;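 active means viability at or below a set limit, 4 SD under the median of all tested compounds, cut at about 3.7% in these data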;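 further: PTEN knockout HCT116 line with beta catenin targeted HCT116 as companion control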
bCat KO growth – primary screen for growth suppressors in beta-catenin knockout HCT116 cells (colon tumor, human); HCT116 beta-catenin knockout viability, CellTiter-Glo, 60 h; active compounds read low; viability, % at 10 µM; 1.5% of 140,000 active;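 active means viability at or under a set limit, the compound median less 4 SD, cut at about 6% in these data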
Each line names hits and unclear results; the compound was inactive in the other large screens. The entries come from a sample that favours hits as a whole.

S=C(Nc1ccccc1)Nc1nc2ccccc2n1CCOc1ccc(Cl)cc1	HCT116 PTEN-null 0.9, bCat KO growth 1.1 (no result: Lung fibro prol, HUVEC prolif 384, H69AR growth 86K)
Cc1cccc(-c2nc(CN3CCCC(C(=O)NC4CCCCC4)C3)c(C)o2)c1 (centres undefined)	H69AR growth 86K 38.6
CC(=O)c1sc(NC(=O)C2(F)C(F)(F)C(F)(F)C(F)(F)C(F)(F)C2(F)F)nc1C	H69AR growth 86K 12
Cc1nn(-c2nc3ccccc3s2)c(N)c1-c1ccccc1	none
NC(=O)[C@@H]1CCNc2c(I)cc([N+](=O)[O-])cc2C(=O)N[C@@H](CCC(=O)O)C(=O)N[C@@H](CO)C(=O)N1	none (no result: Lung fibro prol, HUVEC prolif 384, H69AR growth 86K)
COC(=O)C1=C(C)NC(C)=C(C(=O)OC)C1c1ccc2ccccc2n1	none
C=C1C(=O)[C@@]23[C@H](O)C[C@@H]4C(C)(C)CC[C@H](O)[C@@]4(C)[C@@H]2CC[C@@H]1[C@H]3O	HCT116 PTEN-null 1.3, bCat KO growth 2.1 (no result: Lung fibro prol, HUVEC prolif 384, H69AR growth 86K)
CC(C)c1nnc(N2C(=O)c3oc4ccccc4c(=O)c3C2c2ccco2)s1 (centres undefined)	none (no result: Lung fibro prol, HUVEC prolif 384, H69AR growth 86K)
C=CCNC(=O)/C(C#N)=C/c1ccc(OS(=O)(=O)c2ccc(C)cc2)c(OC)c1	none (no result: Lung fibro prol, HUVEC prolif 384, H69AR growth 86K)
COn1c(SCc2ccc(C)cc2C)nc2ccccc2c1=O	H69AR growth 86K 31
COC(=O)c1ccc(C(=O)OC)c(NC(=O)CN2CCN(c3ccccc3)CC2)c1	H69AR growth 86K 16
CC(C)(C)C(=O)NC(NC(=O)C(C)(C)C)c1ccc([N+](=O)[O-])cc1	none (no result: Lung fibro prol, HUVEC prolif 384, H69AR growth 86K)
Cc1noc(C)c1C(=O)Nc1sc(C)c(-c2ccccc2)c1C#N	H69AR growth 86K 32
COc1ccc(OC)c(S(=O)(=O)NC2CCN(Cc3ccccc3)CC2)c1	none
O=C(O)CN1C(=O)CNC1=O	none
CN1CCN(c2cc(-c3ccccc3)nc3cc(-c4ccc(F)cc4)nn23)CC1	HCT116 PTEN-null 1.3, bCat KO growth 3.8 (no result: Lung fibro prol, HUVEC prolif 384, H69AR growth 86K)
COc1cc2nc(NCCN3CCOCC3)n3nc(-c4ccccc4)nc3c2cc1OC	none (no result: HCT116 PTEN-null, bCat KO growth)
CCn1c(Sc2nc(C)nc3scc(-c4cccs4)c23)n[nH]c1=O	H69AR growth 86K 2.8
Cc1ccc(NC(=O)c2cc(-c3cccs3)on2)cc1	none
C=C1C(=O)[C@@]23[C@H](O)C[C@@H]4C(C)(C)CC[C@H](O)[C@]4(C)[C@@H]2C[C@H](O)[C@@H]1[C@H]3O	none (no result: Lung fibro prol, HUVEC prolif 384, H69AR growth 86K)
O=C(c1ccc(Cl)cc1)C(Cn1cncn1)C(Sc1ccccc1)c1ccccc1 (centres undefined)	bCat KO growth 5.6 (no result: Lung fibro prol, HUVEC prolif 384, H69AR growth 86K)
Cc1cccc(C)c1NC(=O)CSCC(=O)c1ccc(O)c(O)c1	H69AR growth 86K 18
CCOC(=O)Cc1c(C)nc2c(-c3cccc(Br)c3)c[nH]n2c1=O	HUVEC prolif 384 4.7, H69AR growth 86K 28.3
CCOc1ccc(NC(=O)C2CCCN(C(=O)NCc3ccccc3)C2)cc1 (centres undefined)	none
N#Cc1c(N)n(C2CCCCC2)c2nc3ccccc3nc12	H69AR growth 86K 34.6
COCCn1nnnc1C(C(C)C)N(Cc1ccccc1)Cc1cc2cc(OC)ccc2[nH]c1=O (centres undefined)	H69AR growth 86K 4.8
O=C(Nc1ncccn1)c1cc([N+](=O)[O-])cc([N+](=O)[O-])c1	none (no result: Lung fibro prol, HUVEC prolif 384, H69AR growth 86K)
CC(C)Cn1cc(C(=O)NC2CCN(Cc3ccccc3)CC2)c2c3ccccc3n(C)c2c1=O	none (no result: Lung fibro prol, HUVEC prolif 384, H69AR growth 86K)
COC(=O)CSc1nc(N)c2c3c(sc2n1)CCCC3	none
O=C1CCCCC1C(Nc1ccc(Br)cc1)c1ccccc1 (centres undefined)	none (no result: Lung fibro prol, HUVEC prolif 384, H69AR growth 86K)
Cc1nc2sc(C(c3ccccc3)N3CCC(O)CC3)c(O)n2n1 (centres undefined)	none
COc1ccc(C(=O)/C=C/c2cccs2)c(OC(=O)N2CCOCC2)c1	none (no result: Lung fibro prol, HUVEC prolif 384, H69AR growth 86K)
CS(=O)c1nc(-c2ccc(Br)cc2)cc(-c2ccccc2)c1C#N (centres undefined)	Lung fibro prol 6.6, HUVEC prolif 384 9.9, H69AR growth 86K 1.5, HCT116 PTEN-null 1.8, bCat KO growth 1.8
COc1ccccc1C(=O)Nc1cc2cc(Br)ccc2oc1=O	none
CC(=O)N(Cc1ccc(F)cc1)C1=C(NCc2ccccc2)C(=O)c2ccccc2C1=O	Lung fibro prol 2.6, HUVEC prolif 384 3.4, H69AR growth 86K 3.5, HCT116 PTEN-null 1.2, bCat KO growth 1.4
CSC1=N/C(=C\c2ccc(Br)o2)C(=O)S1	none
CC(C)CC(=O)/C=C/n1c(=S)oc2ccccc21	HCT116 PTEN-null 2.4, bCat KO growth 3.8 (no result: Lung fibro prol, HUVEC prolif 384, H69AR growth 86K)
C/C(=N\O)c1ccc2c3ccccc3n(C)c2c1	HUVEC prolif 384 24.4
CCCc1nc2oc(C(=O)c3ccccc3)c(N)c2c2c1COC(C)(C)C2	Lung fibro prol 40.5, H69AR growth 86K 5.7
COc1cc(/C=C2/C(=N)N3C=CSC3=NC2=O)ccc1OCCCOc1c(C)cccc1C	none
Cc1nn(-c2ccccn2)c2c1-c1nc(N3CCOCC3)ncc1CC2	H69AR growth 86K 10
COc1ccc(-c2cc(C(=O)Nc3ccc(Cl)cc3Cl)c3ccccc3n2)cc1OC	bCat KO growth 5.4 (no result: Lung fibro prol, HUVEC prolif 384, H69AR growth 86K)
Cc1ccc2c(c1)nnn2C1CCN(S(C)(=O)=O)CC1	none
Cc1ccccc1NC(=O)CC1SC(=O)N(c2ccccc2)C1=O (centres undefined)	none
Oc1ccc(-c2csc(-c3ccccc3)n2)cc1O	HUVEC prolif 384 29, H69AR growth 86K 20
Cc1ccc(C(=O)n2c(-c3ccccc3)cnc2SCC(=O)Nc2ccccc2)cc1	none (no result: Lung fibro prol, HUVEC prolif 384, H69AR growth 86K)
CCOCc1cnc(C)nc1NCC(=O)c1c(C)n(C)c2ccc(OC)cc12	H69AR growth 86K 34.2
CCn1c(SCC(=O)N/N=C/c2cc(OC)c(O)c(OC)c2)nc2ccccc21	none (no result: Lung fibro prol, HUVEC prolif 384, H69AR growth 86K)
CCOc1ccc2[nH]c(=O)c(CN(Cc3ccc(C)cc3)C(=O)N3CCCC3)cc2c1	H69AR growth 86K 33.3
O=C1[C@H]2[C@H]3[C@H](O)[C@H](O)C/C(=N\OC[C@@H](O)COCc4ccco4)[C@@H]3CC[C@H]2C(=O)N1c1ccc(F)cc1F	bCat KO growth 0.3 (no result: Lung fibro prol, HUVEC prolif 384, H69AR growth 86K)
Cc1nc2sccn2c(=O)c1CCN1CCC(=C(c2ccc(F)cc2)c2ccc(F)cc2)CC1	HUVEC prolif 384 32
CCN(CC)S(=O)(=O)c1ccc(N2C(=O)CC2(/C=C/c2ccccc2)C(=O)NC2CCCC2)cc1 (centres undefined)	none (no result: Lung fibro prol, HUVEC prolif 384, H69AR growth 86K)
COCCCNC(=S)NNC(=O)c1ccoc1C	none (no result: Lung fibro prol, HUVEC prolif 384, H69AR growth 86K)
CCOc1cc(NC(=O)c2ccco2)c(OCC)cc1NC(=O)CCc1ccc(OC)cc1	H69AR growth 86K 33 (no result: HCT116 PTEN-null, bCat KO growth)
Cc1csc(N(C(=O)CCNC(=O)c2ccc([N+](=O)[O-])cc2)c2ccccc2)n1	none (no result: Lung fibro prol, HUVEC prolif 384, H69AR growth 86K)
